Experiments:
[1] = molecular target: T1, Polyunsaturated fatty acid 5-lipoxygenase (Homo sapiens) (UniProt P09917); assay: Inhibition of recombinant human 5-LO expressed in Escherichia coli BL21 (DE3) using arachidonic acid as substrate assessed as residual activity preincubated for 10 mins followed by CaCl2 and substrate addition measured after 10 mins by RP-HPLC analysis
T1 sequence (whole entry): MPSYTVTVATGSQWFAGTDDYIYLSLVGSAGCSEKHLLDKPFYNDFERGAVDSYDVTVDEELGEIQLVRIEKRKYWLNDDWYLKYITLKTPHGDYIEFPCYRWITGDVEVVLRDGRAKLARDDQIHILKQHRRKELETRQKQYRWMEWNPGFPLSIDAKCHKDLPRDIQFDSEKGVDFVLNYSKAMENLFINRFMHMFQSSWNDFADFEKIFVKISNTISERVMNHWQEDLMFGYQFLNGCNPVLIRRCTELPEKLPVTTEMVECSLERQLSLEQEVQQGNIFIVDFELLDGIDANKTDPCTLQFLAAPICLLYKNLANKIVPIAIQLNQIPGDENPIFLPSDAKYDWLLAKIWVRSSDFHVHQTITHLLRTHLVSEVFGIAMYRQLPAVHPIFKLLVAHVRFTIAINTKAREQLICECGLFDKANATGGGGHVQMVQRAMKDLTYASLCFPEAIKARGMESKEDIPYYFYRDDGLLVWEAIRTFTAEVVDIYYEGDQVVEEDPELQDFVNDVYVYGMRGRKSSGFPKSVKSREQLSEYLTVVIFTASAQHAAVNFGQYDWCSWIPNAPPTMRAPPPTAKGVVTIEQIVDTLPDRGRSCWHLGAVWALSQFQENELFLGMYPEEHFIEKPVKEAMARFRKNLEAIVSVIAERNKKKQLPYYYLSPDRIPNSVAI
In short: (§1)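 Human recombinant 5-LO from E. coli BL21(DE3), ATP-agarose semi-purified (0.5 µg/ml), pre-incubated with compound or 0.1% DMSO at 4 °C. It was pre-warmed 30 s at 37 °C, then started with 2 mM CaCl2 plus 20 µM AA. Stopped after 10 min with ice-cold methanol; products by RP-HPLC. Residual activity at 10 µM; IC50 from 4-5 concentrations; n=3-4.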

Prostaglandin E synthase = molecular target: T2, Prostaglandin E synthase (Homo sapiens, UniProt O14684); assay: Inhibition of mPGES-1 isolated from microsomes of interleukin-1 beta-stimulated human A549 cells using PGH2 as substrate preincubated for 15 mins followed by substrate addition measured after 1 min by RP-HPLC analysis
T2 sequence (O14684 whole entry): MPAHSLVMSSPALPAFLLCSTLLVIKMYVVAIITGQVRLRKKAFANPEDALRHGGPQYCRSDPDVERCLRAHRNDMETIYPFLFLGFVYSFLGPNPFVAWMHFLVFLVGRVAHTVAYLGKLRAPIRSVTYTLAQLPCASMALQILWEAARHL
In short: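 Microsomes from A549 cells treated with IL-1β (1 ng/ml, 72 h), diluted in 0.1 M potassium phosphate pH 7.4 with 2.5 mM glutathione. Pre-incubated 15 min with compound or DMSO, then 20 µM PGH2 (final) for 1 min at 4 °C. IC50 from 4-5 concentrations.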

[2] = molecular target: T3, Polyunsaturated fatty acid 5-lipoxygenase (Homo sapiens, UniProt P09917); assay: Inhibition of 5-LO in human neutrophils using arachidonic acid as substrate assessed as reduction in 5-LO product formation preincubated for 15 mins followed by substrate addition measured after 10 mins in presence of Ca2+ ionophore A23187 by HPLC analysis
T3 sequence (P09917 whole entry): T1 sequence (whole entry)
In short: (§2)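 Human neutrophils (5 × 10^6 in 1 ml PBS with 1 mg/ml glucose) pre-incubated 15 min at 37 °C with compound or 0.1% DMSO, then activated with 1 mM CaCl2 and 2.5 µM A23187, with or without 20 µM AA; 5-LO products measured after 10 min. Residual activity at 10 µM; IC50 by nonlinear regression from 4-5 concentrations; mean ± SEM, n=3-4.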

[3] = molecular target: T3, Polyunsaturated fatty acid 5-lipoxygenase; assay: Inhibition of recombinant human 5-LO expressed in Escherichia coli BL21 (DE3) using arachidonic acid as substrate preincubated for 10 mins followed by CaCl2 and substrate addition measured after 10 mins by RP-HPLC analysis; in short: as §1
[4] = molecular target: T1, Polyunsaturated fatty acid 5-lipoxygenase (Homo sapiens); assay: Inhibition of 5-LO in human neutrophils using arachidonic acid as substrate assessed as residual activity preincubated for 15 mins followed by substrate addition measured after 10 mins in presence of Ca2+ ionophore A23187 by HPLC analysis; in short: as §2
[5] = molecular target: T4, Prostaglandin E synthase (Homo sapiens) (UniProt O14684); assay: Inhibition of mPGES-1 isolated from microsomes of interleukin-1 beta-stimulated human A549 cells assessed as residual activity at 10 uM using PGH2 as substrate preincubated for 15 mins followed by substrate addition measured after 1 min by RP-HPLC analysis
T4 sequence (whole entry): T2 sequence (O14684 whole entry)

Row | Activity [1] [%] | IC50 (Prostaglandin E synthase) [µM] | IC50 [2] [µM] | IC50 [3] [µM] | Activity [4] [%] | Activity [5] [%] | Compound
1 | 88.4 | 1.9 | 3.2 | – | – | – | O=C(O)c1ccc(N(Cc2ccc3c(c2)OCO3)S(=O)(=O)c2ccc(-c3ccccc3)cc2)cc1
2 | – | 1.2 | 0.3 | 5.6 | – | – | CC(C)(C)c1ccc(CN(c2ccc(C(=O)O)cc2)S(=O)(=O)c2ccc(-c3ccccc3)cc2)cc1
3 | 107 | – | – | – | 84.7 | 74.1 | Cc1ccc(S(=O)(=O)N(Cc2cccc(Cl)c2)c2ccc(C(=O)O)cc2)cc1
4 | 97.6 | 6.3 | 2.4 | – | – | – | Cc1ccc(S(=O)(=O)N(Cc2ccc(Cl)c(Cl)c2)c2ccc(C(=O)O)cc2)cc1
5 | 81.1 | – | – | – | 75.7 | 91.3 | Cc1ccc(S(=O)(=O)N(Cc2ccccc2)c2ccc(C(=O)O)cc2)cc1
6 | 78 | 2.9 | 1.7 | – | – | – | O=C(O)c1ccc(N(Cc2ccc3ccccc3c2)C(=O)c2ccc(-c3ccccc3)cc2)cc1
7 | 109 | – | – | – | 98.7 | 88.9 | O=C(O)c1ccc(N(CC2CCCCC2)S(=O)(=O)c2ccc(F)cc2)cc1
8 | 86.1 | – | – | – | 65.2 | 79.9 | CCCCCCN(c1ccc(C(=O)O)cc1)S(=O)(=O)c1ccc(C)cc1
9 | 91.4 | – | – | – | 76.9 | 91.6 | Cc1ccc(S(=O)(=O)N(CC2CCCCC2)c2ccc(C(=O)O)cc2)cc1
10 | – | 0.7 | 1.8 | 5.5 | – | – | O=C(O)CCc1ccc(N(Cc2ccc3ccccc3c2)S(=O)(=O)c2ccc(-c3ccccc3)cc2)cc1
11 | 96.2 | 4 | 3.3 | – | – | – | O=C(O)c1ccc(N(Cc2ccccc2)S(=O)(=O)c2ccc(-c3ccccc3)cc2)cc1
12 | 96.7 | – | 4.8 | – | – | 52.8 | Cc1ccc(S(=O)(=O)N(Cc2ccc3ccccc3c2)c2ccc(C(=O)O)cc2)cc1
13 | 66.4 | 4.7 | 4.4 | – | – | – | O=C(O)c1ccc(N(Cc2cccs2)S(=O)(=O)c2ccc(-c3ccccc3)cc2)cc1
14 | 78.6 | 6.2 | 1.3 | – | – | – | COc1cccc(CN(c2ccc(C(=O)O)cc2)S(=O)(=O)c2ccc(-c3ccccc3)cc2)c1
15 | – | 2.7 | 0.9 | 2.3 | – | – | CC(C)(C)C#Cc1ccc(S(=O)(=O)N(Cc2ccc(C(C)(C)C)cc2)c2ccc(C(=O)O)cc2)cc1
16 | 86.1 | – | – | – | 97.2 | 96.7 | O=C(O)c1ccc(N(Cc2cccs2)S(=O)(=O)c2ccc(Cl)cc2)cc1
17 | – | 5 | 0.5 | 5.2 | – | – | CCCCCCCCN(c1ccc(C(=O)O)cc1)S(=O)(=O)c1ccc(-c2ccccc2)cc1
18 | 110 | – | 8.4 | – | – | 56.8 | O=C(O)c1ccc(N(Cc2ccoc2)S(=O)(=O)c2ccc(-c3ccccc3)cc2)cc1
19 | 93 | – | – | – | 112 | 94.6 | O=C(O)c1ccc(N(Cc2cccs2)S(=O)(=O)c2ccc(C(=O)O)cc2)cc1
20 | 75 | 4.7 | 2.1 | – | – | – | O=C(O)c1ccc(N(Cc2cnc3ccccc3c2)S(=O)(=O)c2ccc(-c3ccccc3)cc2)cc1
21 | 57.5 | 3.2 | 3.4 | – | – | – | O=C(O)c1ccc(N(CC2CCCCC2)S(=O)(=O)c2ccc(-c3ccccc3)cc2)cc1
22 | 93.4 | – | – | – | 96.7 | 82.8 | Cc1ccc(CN(c2ccc(C(=O)O)cc2)S(=O)(=O)c2ccc(C)cc2)cc1
23 | 86.7 | – | – | – | 94.6 | 96.5 | O=C(O)c1ccc(N(Cc2cccs2)S(=O)(=O)c2ccc(F)cc2)cc1

Row | Activity [1] [%] | IC50 (Prostaglandin E synthase) [µM] | IC50 [2] [µM] | IC50 [3] [µM] | Activity [4] [%] | Activity [5] [%] | Compound
24 | 115 | – | – | – | 95.2 | 71.7 | Cc1ccc(S(=O)(=O)N(Cc2ccccc2Cl)c2ccc(C(=O)O)cc2)cc1
25 | 97 | – | – | – | 102 | 96.4 | Cc1ccc(S(=O)(=O)N(Cc2cccs2)c2ccc(CC(=O)O)cc2)cc1
26 | 105 | 1.9 | 1.5 | – | – | – | CCCCCCN(c1ccc(C(=O)O)cc1)S(=O)(=O)c1ccc(-c2ccccc2)cc1
27 | 50.2 | 3.2 | 0.7 | – | – | – | CC(C)(C)c1ccc(CN(c2ccc(C(=O)O)cc2)S(=O)(=O)c2ccc(C(C)(C)C)cc2)cc1
28 | 99.1 | – | – | – | 112 | 79.9 | CCCCN(c1ccc(C(=O)O)cc1)S(=O)(=O)c1ccc(C)cc1
29 | – | 1.1 | 3.4 | 8.7 | – | – | O=C(O)Cc1ccc(N(Cc2ccc3ccccc3c2)S(=O)(=O)c2ccc(-c3ccccc3)cc2)cc1
30 | 93.2 | – | – | – | 110 | 95.7 | COc1ccc(CN(c2ccc(C(=O)O)cc2)S(=O)(=O)c2ccc(C)cc2)cc1OC
31 | 115 | – | 4 | – | – | 52.6 | CCCCN(c1ccc(C(=O)O)cc1)S(=O)(=O)c1ccc(-c2ccccc2)cc1
32 | 88.9 | 2.7 | – | – | 80 | – | Cc1ccc(S(=O)(=O)N(Cc2ccccc2)c2ccc(C(=O)NS(=O)(=O)c3ccccc3)cc2)cc1
33 | – | 6.5 | 0.5 | 6.6 | – | – | O=C(O)c1ccc(N(Cc2ccc(OCc3ccccc3)cc2)S(=O)(=O)c2ccc(-c3ccccc3)cc2)cc1
34 | 117 | 1.6 | 1.1 | – | – | – | O=C(O)c1ccc(N(Cc2ccc3c(c2)OCCO3)S(=O)(=O)c2ccc(-c3ccccc3)cc2)cc1
35 | – | 0.8 | 1 | 6 | – | – | O=C(O)c1ccc(N(Cc2cccc(Oc3ccccc3)c2)S(=O)(=O)c2ccc(Oc3ccccc3)cc2)cc1
36 | 61.4 | 5.3 | 3.5 | – | – | – | Cc1ccc(S(=O)(=O)N(Cc2ccc(Oc3ccccc3)cc2)c2ccc(C(=O)O)cc2)cc1
37 | 86.7 | – | – | – | 75.4 | 85.7 | Cc1ccc(S(=O)(=O)N(Cc2c(F)cccc2Cl)c2ccc(C(=O)O)cc2)cc1
38 | 92.7 | – | – | – | 104 | 92.5 | Cc1ccc(S(=O)(=O)N(Cc2cccs2)c2ccc(C(=O)O)cc2)cc1
39 | – | 0.3 | 1.1 | 6.4 | – | – | O=C(O)c1ccc(N(Cc2ccc3ccccc3c2)S(=O)(=O)c2ccc(-c3ccccc3)cc2)cc1
40 | 72 | 2.6 | 5.4 | – | – | – | O=C(O)c1ccc(N(CC2CCCCC2)S(=O)(=O)c2ccc(Oc3ccccc3)cc2)cc1
41 | 100 | – | – | – | 83.2 | 71.2 | Cc1ccc(S(=O)(=O)N(Cc2ccc(Cl)cc2)c2ccc(C(=O)O)cc2)cc1
42 | 65.6 | 5.2 | 1 | – | – | – | Cc1ccc(CN(c2ccc(C(=O)O)cc2)S(=O)(=O)c2ccc(-c3ccccc3)cc2)cc1
43 | – | 3.8 | 0.3 | 7.2 | – | – | O=C(O)c1ccc(N(Cc2cccc(Oc3ccccc3)c2)S(=O)(=O)c2ccc(-c3ccccc3)cc2)cc1
44 | 106 | – | – | – | 98.2 | 90.7 | Cc1ccc(S(=O)(=O)N(Cc2ccsc2)c2ccc(C(=O)O)cc2)cc1
45 | 71.9 | – | – | – | 69.7 | 76.7 | O=C(O)c1ccc(N(Cc2cccs2)S(=O)(=O)c2ccc(-c3ccc4ccccc4c3)cc2)cc1
